Laboratory results reported in ChEMBL document CHEMBL2086325, “Suppression of autoimmune arthritis by Celastrus-derived Celastrol through modulation of pro-inflammatory chemokines” (Bioorg Med Chem, 2012).
The source made the active and inactive calls. The calls are words filed in the database; no cut-off is given here.

Key:
Rattus norvegicus [1] = experiment: Antiarthritic effect in Lewis rat adjuvant-induced arthritis model spleen adherent cells restimulated with sonicated Mtb post isolation assessed as reduction in RANTES production at 200 ug, ip starting from arthritis onset and continued uninterrupted until study end by cytokine multiplex assay; format: functional, organism-based
Method in brief: (§1)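 Mtb-immunized male Lewis rats were dosed 200 μg/rat i.p. daily from arthritis onset (vehicle: 1.2% DMSO/PBS). Spleen adherent cells were prepared on d 18, plated at 1.5 × 10^6/well in 2% FBS medium and restimulated with sonicated Mtb (10 μg/ml) for 24 h. Supernatant chemokines and cytokines were measured by Luminex multiplex. Mean ± SD of triplicates from 4–5 rats.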

Rattus norvegicus [2] = organism: Rattus norvegicus; experiment: Antiarthritic effect in sonicated Mtb-stimulated spleen adherent cells isolated from Lewis rat adjuvant-induced arthritis model assessed as reduction in TNFalpha production pre-incubated with compound for 30 mins before stimulation with sonicated-Mtb for 48 hrs by multiplex assay; format: functional, tissue-based
Rattus norvegicus [3] = experiment: Antiarthritic effect in Lewis rat adjuvant-induced arthritis model spleen adherent cells restimulated with sonicated Mtb post isolation assessed as reduction in GRO/KC production at 200 ug, ip starting from arthritis onset and continued uninterrupted until study end by cytokine multiplex assay; format: functional, organism-based; method in brief: as §1
Rattus norvegicus [4] = experiment: Antiarthritic effect in Lewis rat adjuvant-induced arthritis model spleen adherent cells restimulated with sonicated Mtb post isolation assessed as reduction in MIP-1alpha production at 200 ug, ip starting from arthritis onset and continued uninterrupted until study end by cytokine multiplex assay; format: functional, organism-based; method in brief: as §1
Rattus norvegicus [5] = organism: Rattus norvegicus; experiment: Antiarthritic effect in sonicated Mtb-stimulated spleen adherent cells isolated from Lewis rat adjuvant-induced arthritis model assessed as reduction in RANTES production pre-incubated with compound for 30 mins before stimulation with sonicated-Mtb for 48 hrs by multiplex assay; format: functional, tissue-based
Rattus norvegicus [6] = organism: Rattus norvegicus; experiment: Antiarthritic effect in IL-1beta-stimulatedspleen adherent cells isolated from Lewis rat adjuvant-induced arthritis model assessed as reduction in GRO/KC production pre-incubated with compound for 30 mins before stimulation with IL-1beta for 48 hrs by multiplex assay; format: functional, tissue-based; conditions: Spleen
Rattus norvegicus [7] = experiment: Antiarthritic effect in Lewis rat adjuvant-induced arthritis model lymph node cells restimulated with sonicated Mtb post isolation assessed as reduction in TNFalpha production at 200 ug, ip starting from arthritis onset and continued uninterrupted until study end by cytokine multiplex assay; format: functional, organism-based
Method in brief: (§2)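 Male Lewis rats were immunized s.c. with heat-killed Mtb H37Ra (1.5 mg/rat) in mineral oil. From arthritis onset they received 200 μg/rat i.p. daily (DMSO stock diluted in PBS); controls got 1.2% DMSO in PBS. On d 18, draining lymph node or synovial-infiltrating cells were cultured at 1.5 × 10^6/well in 2% FBS medium ± sonicated Mtb (10 μg/ml) for 24 h. Supernatants were analysed by multiplex.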

Rattus norvegicus [8] = experiment: (§3) Antiarthritic effect in Lewis rat adjuvant-induced arthritis model synovial infiltrating cells restimulated with sonicated Mtb post isolation assessed as reduction in MCP1 production at 200 ug, ip starting from arthritis onset and continued uninterrupted until study end by cytokine multiplex assay; format: functional, organism-based; method in brief: as §2
Rattus norvegicus [9] = experiment: Antiarthritic effect in Lewis rat adjuvant-induced arthritis model lymph node cells restimulated with sonicated Mtb post isolation assessed as reduction in IL-1beta production at 200 ug, ip starting from arthritis onset and continued uninterrupted until study end by cytokine multiplex assay; format: functional, organism-based; method in brief: as §2
Rattus norvegicus [10] = experiment: as §3, with “IL-1beta” for “MCP1”; format: functional, organism-based; method in brief: as §2
[11] = Increase in CCR1 protein surface expression in sonicated Mtb-stimulated spleen adherent cells isolated Inhibition of cell migration of RANTES-stimulated spleen adherent cells isolated from Lewis rat adjuvant-induced arthritis model at 0. 3 uM by Transwell cell migration assay; format: functional
Method in brief: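 Transwell assay with 8-μm polycarbonate inserts. Spleen adherent cells (1 × 10^6) from arthritic rats were placed in the upper chamber; the lower chamber held serum-free RPMI with RANTES (50 ng/ml) ± compound (0.1, 0.3 μM). Cells migrated 24 h at 37 °C, 5% CO2. Lower-surface cells were fixed in 4% formaldehyde, DAPI-stained, imaged at 10× and counted by image analysis. RANTES alone was set as 100%.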

Rattus norvegicus [12] = organism: Rattus norvegicus; experiment: Antiarthritic effect in sonicated Mtb-stimulated spleen adherent cells isolated from Lewis rat adjuvant-induced arthritis model assessed as reduction in MCP1 production pre-incubated with compound for 30 mins before stimulation with sonicated-Mtb for 48 hrs by multiplex assay; format: functional, tissue-based
Rattus norvegicus [13] = experiment: Antiarthritic effect in Lewis rat adjuvant-induced arthritis model lymph node cells restimulated with sonicated Mtb post isolation assessed as reduction in IL6 production at 200 ug, ip starting from arthritis onset and continued uninterrupted until study end by cytokine multiplex assay; format: functional, organism-based; method in brief: as §2
Rattus norvegicus [14] = experiment: Antiarthritic effect in Lewis rat adjuvant-induced arthritis model lymph node cells restimulated with sonicated Mtb post isolation assessed as reduction in MIP-1alpha production at 200 ug, ip starting from arthritis onset and continued uninterrupted until study end by cytokine multiplex assay; format: functional, organism-based; method in brief: as §2
Rattus norvegicus [15] = experiment: Antiarthritic effect in Lewis rat adjuvant-induced arthritis model spleen adherent cells restimulated with sonicated Mtb post isolation assessed as reduction in MCP1 production at 200 ug, ip starting from arthritis onset and continued uninterrupted until study end by cytokine multiplex assay; format: functional, organism-based; method in brief: as §1
Rattus norvegicus [16] = experiment: Antiarthritic effect in Lewis rat adjuvant-induced arthritis model spleen adherent cells restimulated with sonicated Mtb post isolation assessed as reduction in CCR6 expression at 200 ug, ip starting from arthritis onset and continued uninterrupted until study end by qPCR; format: functional, organism-based
Method in brief: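 From onset of Mtb-induced arthritis, rats received 200 μg/rat i.p. daily or vehicle. Spleen adherent cells harvested on d 18 (1.5–2.0 × 10^6 cells/well) were cultured in medium or with sonicated Mtb (10 μg/ml) for 24 h. Receptor mRNA was quantified by qPCR after TRIzol RNA isolation and cDNA synthesis, normalized to HGPRT and reported as relative message.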

Rattus norvegicus [17] = experiment: Toxicity in Lewis rat adjuvant-induced arthritis model serum assessed as increase in MCP1 production at 200 ug, ip starting from arthritis onset and continued uninterrupted until study end by cytokine multiplex assay; format: organism-based; conditions: in vivo
Method in brief: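 Arthritic Lewis rats (Mtb 1.5 mg s.c. in mineral oil) were given 200 μg/rat i.p. daily from onset until the day before harvest; controls received DMSO/PBS vehicle. On d 18, blood was taken by cardiac puncture after euthanasia and serum stored at −80 °C. Serum pooled from 4 rats was assayed in triplicate by multiplex.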

Rattus norvegicus [18] = experiment: Antiarthritic effect in Lewis rat adjuvant-induced arthritis model synovial infiltrating cells restimulated with sonicated Mtb post isolation assessed as reduction in GRO/KC production at 200 ug, ip starting from arthritis onset and continued uninterrupted until study end by cytokine multiplex assay; format: functional, organism-based; method in brief: as §2
Rattus norvegicus [19] = experiment: Antiarthritic effect in Lewis rat adjuvant-induced arthritis model spleen adherent cells restimulated with sonicated Mtb post isolation assessed as reduction in TNFalpha production at 200 ug, ip starting from arthritis onset and continued uninterrupted until study end by cytokine multiplex assay; format: functional, organism-based; method in brief: as §1
Rattus norvegicus [20] = organism: Rattus norvegicus; experiment: Antiarthritic effect in IL-1beta-stimulatedspleen adherent cells isolated from Lewis rat adjuvant-induced arthritis model assessed as reduction in TNFalpha production pre-incubated with compound for 30 mins before stimulation with IL-1beta for 48 hrs by multiplex assay; format: functional, tissue-based; conditions: Spleen

Q: With `CC1=C(O)C(=O)C=C2C1=CC=C1[C@@]2(C)CC[C@@]2(C)[C@@H]3C[C@](C)(C(=O)O)CC[C@]3(C)CC[C@]12C` [CELASTROL] as the molecule, how does the Activity (Rattus norvegicus [1]) read?
A: Active

Q: What about the Activity (Rattus norvegicus [2]) of the same molecule?
A: Dose-dependent effect

Q: And the Activity (Rattus norvegicus [3])?
A: Active

Q: And the Activity (Rattus norvegicus [4])?
A: inactive

Q: And the Activity (Rattus norvegicus [5])?
A: Dose-dependent effect

Q: What about the Activity (Rattus norvegicus [6]) of the same molecule?
A: Dose-dependent effect

Q: And the Activity (Rattus norvegicus [7])?
A: inactive

Q: What about the Activity (Rattus norvegicus [8]) of the same molecule?
A: inactive

Q: And the Activity (Rattus norvegicus [9])?
A: inactive

Q: And the Activity (Rattus norvegicus [10])?
A: inactive

Q: What about the “inhibition (INH)” value [11] of the same molecule?
A: 63%

Q: What about the Activity (Rattus norvegicus [12]) of the same molecule?
A: Dose-dependent effect

Q: What about the Activity (Rattus norvegicus [13]) of the same molecule?
A: inactive

Q: What about the Activity (Rattus norvegicus [14]) of the same molecule?
A: inactive

Q: What about the Activity (Rattus norvegicus [15]) of the same molecule?
A: Active

Q: What about the Activity (Rattus norvegicus [16]) of the same molecule?
A: Active

Q: What about the Activity (Rattus norvegicus [17]) of the same molecule?
A: Toxic

Q: What about the Activity (Rattus norvegicus [18]) of the same molecule?
A: inactive

Q: And the Activity (Rattus norvegicus [19])?
A: Active

Q: And the Activity (Rattus norvegicus [20])?
A: Dose-dependent effect
